Experiment: Toxicity liver stage against HepG2, at 10uM
Assay type: cell-based
Design: test concentration 10 uM, cell line HepG2-A16-CD81EGFP
Settings: human, HepG2-A16-CD81EGFP cells; read-out: INHIBITION
In short: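 Uninfected HepG2-A16-CD81EGFP cells, 3 × 10^3 per well, 1536-well, plated on prespotted compound at 10 μM final, parasite-free screening media added to match infected plates; puromycin 10 μM positive, DMSO 0.5% negative; run in parallel with 48 h PbLuc assay at 37 °C, 5% CO2; viability by CellTiter-Glo luminescence, normalized to controls.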
Work on `Cc1nn(C)c2ncnc(N3CCCC(OCc4cccnc4)C3)c12` (configuration not stated) yielded a cytotoxicity at 10 µM of 12.8%. `O=C(CSc1ccc2c(c1)OCCO2)NS(=O)(=O)C1CCCCC1` gave a cytotoxicity at 10 µM of -3.69%. For `Cc1cn2c(n1)CCC(NC(=O)Cn1cncn1)C2` (configuration not stated), the cytotoxicity at 10 µM was -3.86%. With `CC(C)=CCCC(C)CN1CCC(n2cc(CO)nn2)CC1` (configuration not stated) the cytotoxicity at 10 µM was -6.37%. `CCC(=O)N1CCC(Cc2ccccc2-c2ccncc2)(C(=O)NC)C1` (configuration not stated) gave a cytotoxicity at 10 µM of -16%. For `O=C(NC1CC2(CCN(CCO)CC2)c2ccccc21)c1ccsc1` (configuration not stated), the cytotoxicity at 10 µM was -14.2%. For `O=C(c1cncs1)N1CCCC1c1ccn[nH]1` (configuration not stated), the cytotoxicity at 10 µM was -11.9%. `CN(Cc1cc[nH]n1)C(=O)C1CC(=O)N(Cc2ccncc2)C1` (configuration not stated) showed a cytotoxicity at 10 µM of 1.59%. In the case of `C=C(C)COc1ccccc1CN1CCCC(C(=O)NCCCO)C1` (configuration not stated), the cytotoxicity at 10 µM is reported as 7.36%. For `CN(Cc1ccc2nonc2c1)C(=O)c1ccc(C2CCCO2)s1` (configuration not stated), the cytotoxicity at 10 µM was 12.1%. Work on `CCc1nnc(Sc2nn3cc(C)nc3s2)n1C` yielded a cytotoxicity at 10 µM of -3.64%. With `O=C(CC1CCN(CCc2ccccc2)CC1)NC1CCOCC1` the cytotoxicity at 10 µM was 3.31%. `Cc1cn2nc(Sc3nnc(C(C)C)n3C)sc2n1` gave a cytotoxicity at 10 µM of 2.3%. `CCN(c1ccc(C(=O)NCc2cc[nH]n2)cc1)C(C)C` showed a cytotoxicity at 10 µM of 11.9%. Compound `Cc1ccc(OC2(C(=O)N(C)Cc3ccoc3)CCNCC2)cc1` has a cytotoxicity at 10 µM of 9.41%. `COc1ccccc1OCC(=O)NCC(O)(c1ccccc1)C1CC1` (configuration not stated) gave a cytotoxicity at 10 µM of -16.1%. `Cc1nc(CNC(=O)NCc2ccc(OCC3CC3)nc2)cs1` gave a cytotoxicity at 10 µM of 5.07%. In the case of `Nc1no[n+]([O-])c1C(=O)NCc1cccnc1`, the cytotoxicity at 10 µM is reported as 5.93%. `CC(CO)(NC(=O)NCc1ccc(Br)s1)C1CC1` (configuration not stated) gave a cytotoxicity at 10 µM of 4.68%. For `Cc1cc(-c2cnc(C3CC3)nc2CN(C)C(=O)c2ccccn2)on1`, the cytotoxicity at 10 µM was -45%. For `CC(=O)N1CCCn2nc(CNC(=O)N3CCCCC3)cc2C1`, the cytotoxicity at 10 µM was -3.91%. `CCCn1ncc(CN2CCCC(C(=O)c3ccc(SC)cc3)C2)c1C` (configuration not stated) gave a cytotoxicity at 10 µM of -3.25%. In the case of `Cc1ccc(=O)n(CC(=O)N(C)Cc2csc(-c3cccs3)n2)n1`, the cytotoxicity at 10 µM is reported as 6.23%. With `CN1CCN(Cc2c(Cl)ccc(O)c2Cl)CC1C(=O)O` (configuration not stated) the cytotoxicity at 10 µM was 9.46%. In the case of `CC(C)c1nn(C)c(N(C)C)c1CNCC(O)c1ccccc1F` (configuration not stated), the cytotoxicity at 10 µM is reported as -5.87%. Work on `CC(NC(=O)N(C)Cc1ccc(Cl)s1)c1ccccn1` (configuration not stated) yielded a cytotoxicity at 10 µM of 0.313%. Compound `COCCN1CCC2(CC1)CC(NC(=O)CC1CC1)c1ccccc1O2` (configuration not stated) has a cytotoxicity at 10 µM of -1.83%. `COc1cc(F)c(C(C)NC(=O)c2cccnc2C)cc1OC` (configuration not stated) showed a cytotoxicity at 10 µM of 38%. `CC(C)OCCCN(CC(=O)N1CCNCC1)C(=O)c1ccc(F)cc1` gave a cytotoxicity at 10 µM of 8.85%. `Cn1ccnc1-c1ccc(NCC2COCCO2)nn1` (configuration not stated) showed a cytotoxicity at 10 µM of 9.3%. With `CN1CCC(CO[C@H]2CN(C(=O)c3cccn3C)[C@@H]3COC[C@H]23)CC1` the cytotoxicity at 10 µM was -109%. With `CCCOCC(=O)N1CCc2c(cccc2S(=O)(=O)N2CCOCC2)C1` the cytotoxicity at 10 µM was 2.71%. In the case of `COCCNC(=O)c1c(-n2cnnn2)sc2c1CCCC2`, the cytotoxicity at 10 µM is reported as 3.51%. Compound `Cc1ccccc1CSc1nc(N)cc(N2CCCC(C(N)=O)C2)n1` (configuration not stated) has a cytotoxicity at 10 µM of -2.32%. Compound `O=C(c1ccno1)N1CCn2cc(CN3CCCCC3)nc2C1` has a cytotoxicity at 10 µM of -77.2%. `COCCn1ccc2c(cnc3nc(SC)nn32)c1=O` showed a cytotoxicity at 10 µM of -17.4%. Compound `CN(C)c1ccc(NC(=O)c2cccc(N(C)C)c2)nc1` has a cytotoxicity at 10 µM of 23.3%. In the case of `Nc1nc2c(c(N3CCOCC3)n1)CCN(C(=O)c1ccc[nH]1)CC2`, the cytotoxicity at 10 µM is reported as -2.02%. For `Cc1cnc(NCc2ccc(S(=O)(=O)N(C)C(C)C)cc2)nc1C`, the cytotoxicity at 10 µM was 10.2%. Compound `Cc1ccc(NC2(C(=O)NCc3c(C)n[nH]c3C)CCCC2)cc1` has a cytotoxicity at 10 µM of 3.73%. Work on `COc1ncccc1C1CC(=O)Nc2cc(NS(C)(=O)=O)ccc21` (configuration not stated) yielded a cytotoxicity at 10 µM of -8.1%. For `c1ccc(-c2nc(CCNCc3ccccn3)co2)cc1`, the cytotoxicity at 10 µM was -1.89%. Work on `O=C(C1CC=CC1)N1Cc2nccn2CC(CN2CCCC2)C1` (configuration not stated) yielded a cytotoxicity at 10 µM of -86.5%. `O=C(c1cccn1Cc1cccs1)N1CCN(C(=O)C2CC2)CC1` gave a cytotoxicity at 10 µM of -6.59%. `Cc1n[nH]cc1CNCC(c1ccsc1)N(C)C` (configuration not stated) showed a cytotoxicity at 10 µM of 3.05%. Work on `CC(=O)N1CCCC1c1cc(Nc2nnc(C)s2)nc(C)n1` (configuration not stated) yielded a cytotoxicity at 10 µM of -18.2%. `O=C(NCc1ccc(-n2cncn2)nc1)c1ccc2c(c1)CCC2` showed a cytotoxicity at 10 µM of -16.5%. In the case of `COCCC1(C(=O)NCCc2nncn2C2CC2)CCC1`, the cytotoxicity at 10 µM is reported as -9.22%. `Cc1nonc1C1CCCN1C(=O)c1cc2n(n1)CCCNC2` (configuration not stated) gave a cytotoxicity at 10 µM of -7.73%. `c1ccc(-c2nnc3n2CCN(c2nc(C4CC4)ns2)C3)cc1` showed a cytotoxicity at 10 µM of 0.38%. `Cc1cc(C(=O)N2CC(=O)Nc3cnccc32)c(Cl)cc1F` showed a cytotoxicity at 10 µM of 3.07%. For `Cc1ccc(-n2ccc3nc(N4CCCC4)ncc3c2=O)cc1C`, the cytotoxicity at 10 µM was 7.51%. `CC(C)c1nc(CN2CCCC2CN2CCCC2)cs1` (configuration not stated) showed a cytotoxicity at 10 µM of 6.72%. With `CSCC[C@H](N)C(=O)NCc1cc2n(n1)CCCN(C(=O)C1CCC1)C2` the cytotoxicity at 10 µM was -12.9%. `Cc1nc(N2CCCC2)ccc1NCc1ccccn1` showed a cytotoxicity at 10 µM of 5.13%. With `COc1ccccc1-n1cc(C(=O)NCCCn2nc(C)nc2C)cn1` the cytotoxicity at 10 µM was 5.02%. `COCCN(Cc1nc2c(cnn2C)c(=O)[nH]1)Cc1ccco1` gave a cytotoxicity at 10 µM of -5.04%.
